Source: PubChem BioAssay
PHOSPHO1 inh – inhibitors of human PHOSPHO1 phosphatase | Q8TCT1 | recombinant PHOSPHO1, absorbance phosphatase assay | inhibition, % at 13.3 µM | 290,000 tested, 1.1% active | AID 1565; in the data active = inhibition above about 60%
Target sequence (Q8TCT1 whole entry, looked up): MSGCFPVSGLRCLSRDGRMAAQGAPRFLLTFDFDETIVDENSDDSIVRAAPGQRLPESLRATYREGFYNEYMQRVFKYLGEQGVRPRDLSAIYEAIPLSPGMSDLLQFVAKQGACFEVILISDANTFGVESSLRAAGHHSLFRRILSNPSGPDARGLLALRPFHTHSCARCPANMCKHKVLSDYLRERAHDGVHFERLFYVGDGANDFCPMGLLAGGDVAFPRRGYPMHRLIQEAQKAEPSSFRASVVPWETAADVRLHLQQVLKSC
NS3 helicase inh – blocks Hepatitis C virus NS3 helicase unwinding; NS3 helicase DNA unwinding, Cy5 molecular beacon fluorescence; inhibition, % at 10.9 µM; 290,000 tested, 0.56% active; AID 1800;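 active = inhibition above the mean of all tested compounds plus 3 SD, set per campaign, cut at about 35% in these data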;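 note: 0% = DMSO wells and 100% = thioflavine S control wells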
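Control set: DMSO versus 110 µM thioflavine S; Material: NS3 helicase fragment of HCV; Measured by: Cy5 fluorescence at 0 and 60 min, beacon hairpin quenching; Read-out basis: percent inhibition from t60/t0 fluorescence ratio; Times: reaction time 60 min, 25 °C; Repeats: single replicate; Compound dosing: single dose, 10.9 µM nominal final, DMSO 0.8% final.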
UBC9 SUMO inh – SUMOylation inhibition; P63279; 290,000 tested, 0.36% active; inhibition, % at 35 µM; HTRF SUMOylation assay, SAE1/SAE2 + UBC9, in vitro; in the data active = inhibition above about 50%, passing the limit was not always enough
Target sequence (P63279 whole entry, looked up): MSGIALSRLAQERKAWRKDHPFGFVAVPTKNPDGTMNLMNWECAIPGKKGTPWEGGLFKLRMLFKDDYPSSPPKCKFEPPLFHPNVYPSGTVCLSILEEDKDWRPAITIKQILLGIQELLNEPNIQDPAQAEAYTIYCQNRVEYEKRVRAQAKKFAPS
HCV core dimer – blocks dimerization of HCV core protein; TR-FRET GST/Flag-core106 dimerization, 1536-well; inhibition, % at 5 µM; 300,000 tested, 0.33% active; AID 1899;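 active = inhibition above the mean of all tested compounds plus 3 SD, set per screening campaign, cut at about 45% in these data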
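test system = GST/Flag-tagged HCV core106 proteins | probe or stimulus = Eu donor and XL665 acceptor anti-tag antibodies | times = compound-protein-antibody incubation 4 h at 22.5 °C | signal = TR-FRET, excitation 340 nm, emission 617 and 671 nm | measure = percent inhibition of core106 dimerization signal | controls = wells lacking GST-core106 and wells with excess unlabelled core106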
IMP-1 inhibitor – inhibitors of Pseudomonas aeruginosa IMP-1 metallo-beta-lactamase | inhibition, % at 5.6 µM | purified IMP-1, nitrocefin hydrolysis, epi-absorbance fluorescence | AID 1556 | 290,000 tested, 0.45% active;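 active = inhibition above the mean plus 3 SD of all compounds in the same screening run, cut at about 4.5% in these data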;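 note: 0% = IMP-1 with DMSO and 100% = DMSO wells lacking enzyme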
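assay system = purified recombinant IMP-1 metallo-beta-lactamase enzyme | schedule = 15 min preincubation plus 25 min reaction at 25 °C | signal = Epi-absorbance fluorescence, 480 nm excitation, 530 nm emission | read-out basis = percent inhibition from optical density relative to buffer-blank wells | controls = IMP-1 with DMSO as 0%, enzyme-free DMSO as 100%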
VIM-2 inhibitor – inhibitors of Pseudomonas aeruginosa VIM-2 metallo-beta-lactamase | purified VIM-2, nitrocefin hydrolysis, epi-absorbance fluorescence | inhibition, % at 5.6 µM | 290,000 tested, 0.89% active | AID 1527;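 active = inhibition above the mean of all tested compounds plus 3 SD, cutoff set per screening run, cut at about 7.5% in these data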;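 note: red hydrolysis product quenches plate fluorescence so inhibitors raise well fluorescence; 0% = enzyme with DMSO and 100% = DMSO without enzyme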
Numbers without * were called inactive; . = no result given; ! = a repeat was not active. Compounds with a hit are over-represented: about 3.1% of the library has one in this group of screens.

SMILES | PHOSPHO1 inh | NS3 helicase inh | UBC9 SUMO inh | HCV core dimer | IMP-1 inhibitor | VIM-2 inhibitor
COc1ccccc1/C=C/C=c1\sc2nc(=O)c(Cc3ccccc3)nn2c1=O | 27 | 13 | . | 61* | 7.9* | 1
CC1(c2ccc(C#N)cc2)NC(=O)N(CC(=O)Nc2cc(S(=O)(=O)N3CCOCC3)ccc2Cl)C1=O (stereo unspecified) | 32 | 5 | 16 | 0 | -2 | -3
O=C1N(c2ccc(Cl)c(Cl)c2)CN(Cc2ccccc2)CN1n1cnnc1 | -16 | 3 | 61* | 1 | -1 | 0
S=c1[nH]ncn1/N=C/c1ccccn1 | 98* | -2 | 8 | -3 | -4 | -3
CN(C)CCSc1nc(-c2ccccc2)nc2c1CCC2 | 2 | -7 | -2 | -12 | 0 | 9.8*
Cc1cc(C2=NNC(=NC3CCCCC3)SC2)c(C)n1-c1c(C)n(C)n(-c2ccccc2)c1=O | 0 | 8 | -5 | 65* | -4 | -3
O=C(O)c1ccc2c(c1)C(=O)N(c1cc([N+](=O)[O-])ccn1)C2=O | 33 | -8 | 18 | 9 | -2 | -3
O=C(O)c1cc(Cl)c(Cl)cc1C(=O)Nc1cccc2cccnc12 | -27 | -4 | 76* | -2 | -3 | 9.1*
COc1cccc(/C=N/NC(=O)CC2C(=O)NN=C2C)c1OC (stereo unspecified) | 4 | 7 | 13 | -12 | -3 | 1
CCCCCn1c(=N)c(S(=O)(=O)c2ccc(Cl)cc2)cc2c(=O)n3cccc(C)c3nc21 | 31 | -2 | 6 | -7 | -4 | 1
C=CCOC(=O)C(=O)/C=C/c1c(C)n(C)n(-c2ccccc2)c1=O | 48 | -2 | 1 | -6 | 0 | 0
Cc1c(S(=O)(=O)Nc2ccc(Oc3ccccc3)cc2)c(=O)n(C)c(=O)n1C | 38 | 2 | 10 | 3 | -2 | -2
COc1ccc(C2c3sc(=O)[nH]c3SCC2C(N)=O)cc1 (stereo unspecified) | 28 | 7 | 14 | -2 | 4 | 3
CCOC(=O)C1=C(c2ccccc2)N=c2s/c(=C\c3cc(OC)c(OC)c(OC)c3)c(=O)n2C1c1cccs1 (stereo unspecified) | -1 | 15 | -22 | 17 | -2 | -3
Cc1ccc(C)c(OCC(=O)Nc2nonc2NC(=O)COc2cc(C)ccc2C)c1 | -2 | 3 | 57* | 13 | -1 | -2
CCOc1ccc(N=c2scc(-c3ccc(OC)cc3)n2CCO)cc1 | -35 | -14 | 0 | -3 | -5 | -1
CCn1c(SCC(=O)NC(=O)NCc2ccco2)nc2sc(C)c(C)c2c1=O | 25 | 9 | 30 | 51* | -4 | -1
CCc1ccccc1N1CSC2=C(C#N)C(c3ccccc3F)CC(=O)N2C1 (stereo unspecified) | 61* | 23 | 13 | -11 | -3 | 0
O=C1CCCc2cc3c(cc21)CC1(C3)Cc2cc3c(cc2C1)C(=O)CCC3 | 25 | 5 | 82* | 8 | -3 | -2
Nc1c(-c2ccccc2)cnn1-c1cccc([N+](=O)[O-])c1 | 65* | -9 | 21 | -4 | -1 | -3
Cc1ccc(-n2nc3ccc(N)cc3n2)cc1Cl | 26 | 23 | 25 | 5 | 0 | 2
Cc1cc(-c2n[nH]c(=S)o2)c(C)n1-c1ccccc1 | 101* | 20 | -13 | 0 | -2 | -4
COCCNC(=O)Cc1c(C)c2c(cc(C)c3c(C(C)(C)C)coc32)oc1=O | 11 | 0 | 20 | 4 | -5 | 0
Cc1ccccc1-n1c(-c2ccncc2)n[nH]c1=S | -32 | . | 14 | -6 | . | .
O=C(NCc1ccc(Cl)cc1Cl)C1CC(=O)N(Cc2ccccc2)C1 (stereo unspecified) | -14 | 15 | -21 | -3 | -2 | -2
CC(Nc1nc(N2CCN(S(C)(=O)=O)CC2)nc2ccccc12)c1ccccc1 (stereo unspecified) | 16 | -3 | 13 | 10 | 4.5* | 1
Cc1ccc(C)c(-n2c(N)c(C(N)=O)sc2=S)c1 | . | -9 | . | 7 | -1 | -3
COC(=O)c1ccccc1NC(=O)CSc1nc2ncccc2[nH]1 | 64* | -1 | 6 | -2 | -2 | -2
O=C(/C=C/c1cccc(Cl)c1)NCc1ccccc1 | 9 | 0 | 9 | 0 | -1 | -1
